Results reported in paper PMC3402649 (Peptides, 2012).
Ends that are not written are not given here. * marks the point of attachment. Octanoyl = CCCCCCCC(=O)*

Assays:
[1] = test system: E. coli; assay: Measurement of zeta-potential of bacteria treated with peptide; design: species or system Escherichia coli; conditions: 5 and 20 μg peptide/10^5 bacterial cells, 10 mM NaPi, 20 min, 37°C
Summary of the method: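 Overnight E. coli cultures were washed in PBS and resuspended at 10^8 cells/mL in 10 mM sodium phosphate. Cells were added to phosphate buffer containing peptide to give 5 or 20 μg peptide per 10^5 cells, then incubated 20 min at 37°C. Zeta potential was read on a particle sizer/zetasizer, and the mean was computed by the Smoluchowski equation. Values are mean ± SD of three independent experiments.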

[2] = test system: P. aeruginosa (ATCC 15692); assay: Agar plate-based bactericidal assay; format: cell-based, Pseudomonas aeruginosa
Summary of the method: (§1)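 Bacteria were grown aerobically overnight in BHI broth at 37°C, washed twice in PBS and suspended at 10^5 cells/mL in 10 mM sodium phosphate, pH 6.8. Suspensions were exposed to the test peptide over a range of concentrations for 2 h at 37°C, aerobically. For salt sensitivity, NaCl was added at 0–150 mM, with 25 μg/ml test peptide or 1 μg/ml reference peptide. Samples were diluted in PBS, plated on BHI agar overnight at 37°C and counted for CFU. Survival is expressed as a percentage of untreated; mean ± SD of three independent experiments.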

[3] = test system: E. coli (ATCC 27325); assay: Agar plate-based bactericidal assay; format: cell-based, Escherichia coli
Summary of the method: as §1

[4] = test system: E. faecalis (ATCC 29212); assay: Agar plate-based bactericidal assay; format: cell-based, Enterococcus faecalis; conditions: range of ghrelin concentrations tested; data not shown
[5] = LL37 1 μg/ml, 10 mM NaPi pH 6.8 with NaCl 0 to 150 mM, dose-dependent
[6] = physiological NaCl concentration (150 mM) in 10 mM NaPi pH 6.8, AG 25 μg/ml

Substance | effect on zeta-potential of E. coli (in words) [1] | effect of NaCl on bactericidal activity (in words) [2, 5] | effect of NaCl on bactericidal activity (in words) [3, 5] | bactericidal effects (in words) [4] | effect of NaCl on bactericidal activity (in words) [2, 6] | effect of NaCl on bactericidal activity (in words) [3, 6]
LL37 (LLGDFFRKSKEKIGKEFKRIVQRIKDFLRNLVPRTES; Antibacterial peptide LL-37; UniProt P49913 134-170, looked up) [reference compound] | increased the zeta-potential of E. coli | attenuated | attenuated | – | – | –
acylated ghrelin (GSS(Octanoyl)FLSPEHQRVQQRKESKKPPAKLQPR; UniProt Q9UBU3 24-51, looked up) [AG] | – | – | – | neither AG nor DAG showed significant bactericidal effects | decreased | decreased
desacylated ghrelin (GSSFLSPEHQRVQQRKESKKPPAKLQPR; Ghrelin-28 non-acylated; UniProt Q9UBU3 24-51, looked up) [DAG] | – | – | – | neither AG nor DAG showed significant bactericidal effects | – | –
